Reference: ChEMBL document CHEMBL1131000, “Synthesis and quantitative structure-activity relationships of N-(1-benzylpiperidin-4-yl)phenylacetamides and related analogues as potent and selective sigma1 receptor ligands” (J Med Chem, 1998)
pKi: −log10 of the molar value.

Molecular target: Sigma 2 receptor
Experiment: Binding affinity towards sigma 2 receptor site in rat liver membranes using [3H]DTG as radioligand in presence of (+)-pentazocine.
Assay type: cell membranes, Membrane
Outline: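 Male Sprague-Dawley rat liver crude P2 membranes, 35 μg protein, with 3 nM [3H]DTG plus 100 nM (+)-pentazocine to mask σ1 sites. Incubated in 50 mM Tris-HCl pH 8.0 for 120 min at 25 °C. Nonspecific binding defined with 5 μM DTG. Filtration, then scintillation counting. IC50 by nonlinear regression.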

| pKi | Structure (SMILES) |
| --- | --- |
| 6.18 | O=C(Cc1ccccc1F)NC1CCN(Cc2ccccc2)CC1 |
| 7.27 | O=C(Cc1ccc(F)c(F)c1)NC1CCN(Cc2ccccc2)CC1 |
| 6.89 | O=C(Cc1cc(F)ccc1F)NC1CCN(Cc2ccccc2)CC1 |
| < 6.00 | COc1cc(CC(=O)NC2CCN(Cc3ccccc3)CC2)cc(OC)c1OC |
| 6.61 | O=C(Cc1ccc([N+](=O)[O-])cc1[N+](=O)[O-])NC1CCN(Cc2ccccc2)CC1 |
| < 6.00 | COc1ccc(OC)c(CC(=O)NC2CCN(Cc3ccccc3)CC2)c1 |
| 7.27 | O=C(Cc1ccc(C(F)(F)F)cc1)NC1CCN(Cc2ccccc2)CC1 |
| 6.76 | O=C(Cc1ccccc1Cl)NC1CCN(Cc2ccccc2)CC1 |
| 6.62 | O=C(Cc1ccccc1)NC1CCN(Cc2ccccc2)CC1 |
| 7.08 | CSc1ccc(CC(=O)NC2CCN(Cc3ccccc3)CC2)cc1 |
| 6.49 | COc1cccc(CC(=O)NC2CCN(Cc3ccccc3)CC2)c1 |
| 7.06 | O=C(Cc1ccccc1Br)NC1CCN(Cc2ccccc2)CC1 |
| 6.12 | O=C(Cc1ccc(O)c(Cl)c1)NC1CCN(Cc2ccccc2)CC1 |
| < 6.00 | COc1ccc(CC(=O)NC2CCN(Cc3ccccc3)CC2)cc1OC |
| 6.31 | O=C(Cc1ccccc1[N+](=O)[O-])NC1CCN(Cc2ccccc2)CC1 |
| < 6.00 | COc1cc(CC(=O)NC2CCN(Cc3ccccc3)CC2)cc(OC)c1 |
| 7.43 | O=C(Cc1cccc(Cl)c1)NC1CCN(Cc2ccccc2)CC1 |
| < 6.00 | Nc1ccc(CC(=O)NC2CCN(Cc3ccccc3)CC2)cc1 |
| 7.16 | O=C(Cc1ccc(F)cc1)NC1CCN(Cc2ccccc2)CC1 |
| 6.32 | COc1ccc(CC(=O)NC2CCN(Cc3ccccc3)CC2)cc1 |
| 7.09 | CSc1ccc(NC(=O)NC2CCN(Cc3ccccc3)CC2)cc1 |
| 7.84 | O=C(Cc1ccc(Cl)c(Cl)c1)NC1CCN(Cc2ccccc2)CC1 |

| pKi | Structure (SMILES) |
| --- | --- |
| 7.43 | O=C(Cc1cc(F)cc(F)c1)NC1CCN(Cc2ccccc2)CC1 |
| 7.62 | O=C(Cc1ccc(Br)cc1)NC1CCN(Cc2ccccc2)CC1 |
| 7.61 | O=C(Cc1ccc(Cl)cc1Cl)NC1CCN(Cc2ccccc2)CC1 |
| < 6.00 | O=C(Cc1ccc(O)c(O)c1)NC1CCN(Cc2ccccc2)CC1 |
| < 6.00 | COc1ccccc1CC(=O)NC1CCN(Cc2ccccc2)CC1 |
| 7.09 | O=C(Cc1ccc(Cl)cc1)NC1CCN(Cc2ccccc2)CC1 |
| < 6.00 | O=C(Cc1cccc(O)c1)NC1CCN(Cc2ccccc2)CC1 |
| 6.82 | O=C(Cc1cccc(F)c1)NC1CCN(Cc2ccccc2)CC1 |
| 6.46 | O=C(Cc1ccccc1O)NC1CCN(Cc2ccccc2)CC1 |
| 6.98 | O=C(Cc1ccc([N+](=O)[O-])cc1)NC1CCN(Cc2ccccc2)CC1 |
| 7.15 | O=C(Cc1c(Cl)cccc1Cl)NC1CCN(Cc2ccccc2)CC1 |
| 7.82 | O=C(Cc1cccc(Br)c1)NC1CCN(Cc2ccccc2)CC1 |
| 7.10 | O=C(Cc1cccc([N+](=O)[O-])c1)NC1CCN(Cc2ccccc2)CC1 |
| 6.89 | O=C(Cc1ccc(F)cc1F)NC1CCN(Cc2ccccc2)CC1 |
| < 6.00 | O=C(Cc1ccc(O)cc1)NC1CCN(Cc2ccccc2)CC1 |
| 7.21 | O=C(Cc1ccccc1C(F)(F)F)NC1CCN(Cc2ccccc2)CC1 |
| 6.54 | O=C(Cc1ccc2c(c1)OCO2)NC1CCN(Cc2ccccc2)CC1 |
| 6.68 | O=C(Cc1c(F)cccc1F)NC1CCN(Cc2ccccc2)CC1 |
| 7.42 | O=C(Cc1cccc(C(F)(F)F)c1)NC1CCN(Cc2ccccc2)CC1 |
| 6.64 | COc1ccc(NC(=O)NC2CCN(Cc3ccccc3)CC2)c(OC)c1 |
| 6.27 | COc1cccc(C(O)CNC2CCN(Cc3ccccc3)CC2)c1OC (centres undefined) |

| Structure (SMILES) | pKi |
| --- | --- |
| OC(CCCN1CCC(O)(c2ccc(Cl)cc2)CC1)c1ccc(F)cc1 (centres undefined) [HYDROXYHALOPERIDOL] | 7.54 |
